Calls of active or inactive are those of the source. The rule behind the calls is not given here.
Legend:
[1] = tested on: MDA-MB-231; test: Antiproliferative activity against human MDA-MB-231 cells assessed as increase in cell death at 10 uM for 2 days by Guava viacount assay; type: functional, cell-based; settings: time 2.0 day
Procedure, shortened: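 Cells plated at 2 × 10^4 (24-well) or 1 × 10^5 (12-well), exposed to a range of GSK343 concentrations for 2 days against DMSO solvent control; cell number and viability read by Guava ViaCount flow cytometry, relative to DMSO. Triplicate; mean ± SD.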

[2] = tested on: MDA-MB-231; test: Induction of cell cycle arrest in human MDA-MB-231 cells assessed as accumulation of cells at S phase measured at 2 uM by BrdU/PI staining based flow cytometric analysis (reference value: 44.6%); type: functional
[3] = tested on: BT-474; test: Induction of cell cycle arrest in human BT-474 cells assessed as accumulation of cells at G1 phase measured at 2 uM by BrdU/PI staining based flow cytometric analysis (reference value: 60.8%); type: functional
[4] = tested on: MDA-MB-231; test: Antiproliferative activity against human MDA-MB-231 cells assessed as downregulation of PCNA by immunoblot analysis; type: functional, cell-based
Procedure, shortened: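 Cells exposed to GSK343 at 2 µM (standard level unless stated otherwise), lysed and immunoblotted; α-tubulin and total H3 as loading controls.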

[5] = tested on: MDA-MB-436; test: Upregulation of CDKN1A gene in human MDA-MB-436 cells at 2 uM by qRT-PCR analysis; type: functional, cell-based
Procedure, shortened: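 Relative transcript levels measured by qRT-PCR in cells treated with 2 µM inhibitor, normalised to DMSO-treated control cells. Triplicate experiments unless stated otherwise; mean ± SD reported; unpaired two-tailed Student's t-test at p < 0.05.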

[6] = tested on: MDA-MB-436; test: Effect on human MDA-MB-436 cells assessed as increase in global 5hmc level by dot analysis; type: functional, cell-based
Procedure, shortened: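 Global 5hmC measured by dot blot on genomic DNA from cells given GSK343 or carrying EZH2 knock-down, with DMSO or scrambled shRNA as controls. DNA denatured in 0.1 M NaOH at 99 °C for 5 min, then neutralized with ammonium sulfate pH 7.0. 5 µg spotted, UV-crosslinked, probed with anti-5hmC for 1 h at room temperature, ECL detection, dot intensity quantified. Mean ± SD.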

[7] = tested on: MDA-MB-231; test: Downregulation of EZH2 protein expression in human MDA-MB-231 cells at 2 uM for 2 days by immunoblot analysis; type: functional, cell-based; settings: time 2.0 day
[8] = tested on: MDA-MB-231; test: Effect on […] in human MDA-MB-231 cells assessed as repression in TET1 promoter EZH2 by ChiP-qPCR analysis; type: functional, cell-based
Procedure, shortened: (§1)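 Cells treated with GSK343 or DMSO; chromatin immunoprecipitated with anti-EZH2 or anti-H3K27me3 antibody and quantified by qPCR with primers for the TET1 promoter; input as internal control, IgG as negative control.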

[9] = tested on: MDA-MB-231; test: Effect on […] in human MDA-MB-231 cells assessed as repression in TET1 promoter H3K27me3 by ChiP-qPCR analysis; type: functional, cell-based; procedure, shortened: as §1
[10] = tested on: MDA-MB-436; test: Effect on […] in human MDA-MB-436 cells assessed as repression in TET1 promoter H3K27me3 by ChiP-qPCR analysis; type: functional, cell-based
Procedure, shortened: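 ChIP-qPCR on MDA-MB-231 and MDA-MB-436 cells exposed to GSK343 or DMSO. Chromatin pulled down with anti-H3K27me3 antibody and amplified with primers specific for the TET1 promoter. Input (no immunoprecipitation) serves as internal control and anti-IgG as negative control. Mean ± SD, triplicate unless stated.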

[11] = tested on: MDA-MB-231; test: Antiproliferative activity in human MDA-MB-231 cells expressing shTET1 assessed as increase in SA-beta-gal positive cells by SA-beta-gal staining analysis (reference value: 9+/-1.5%); type: functional
[12] = tested on: MDA-MB-231; test: Effect on human MDA-MB-231 cells expressing shTET1 assessed as reduction in cyclinA by immunoblot analysis; type: functional, cell-based
[13] = tested on: MDA-MB-436; test: Effect on human MDA-MB-436 cells expressing shTET1 assessed as reduction in cyclinA by immunoblot analysis; type: functional, cell-based
[14] = tested on: MDA-MB-231; test: Effect on human MDA-MB-231 cells expressing shTET1 assessed as increase in p53 cascade by immunoblot analysis; type: functional, cell-based
[15] = tested on: MDA-MB-436; test: Effect on human MDA-MB-436 cells expressing shTET1 assessed as increase in p53 cascade by immunoblot analysis; type: functional, cell-based
[16] = tested on: MDA-MB-436; test: Effect on human MDA-MB-436 cells expressing shTET1 assessed as increase in H3K9me3 cascade by immunoblot analysis; type: functional, cell-based
[17] = tested on: MDA-MB-436; test: Cytotoxicity against human MDA-MB-436 cells assessed as killing of cells at 2 uM in presence of adriamycin; type: functional, cell-based
Procedure, shortened: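 Viability after a range of adriamycin concentrations given alone or together with 2 µM GSK343, measured by Guava ViaCount; mean ± SD.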

[18] = tested on: MDA-MB-231; test: Effect on human MDA-MB-231 cells assessed as increase in TET1 level at 2 uM in presence of adriamycin by immunoblot analysis; type: functional, cell-based
Procedure, shortened: (§2)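 Immunoblot of MDA-MB-231 and MCF7 lysates after 0.005 µg/ml adriamycin with or without 2 µM GSK343, or DMSO. α-Tubulin and total H3 used as loading controls.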

[19] = tested on: MCF7; test: Effect on human MCF7 cells assessed as increase in TET1 level at 2 uM in presence of adriamycin by immunoblot analysis; type: functional, cell-based; procedure, shortened: as §2
[20] = tested on: MDA-MB-436; test: Effect on human MDA-MB-436 cells assessed as apoptotic phenotype by measuring increase in p53 expression level at 2 uM in presence of adriamycin by immunoblot analysis; type: functional, cell-based
Procedure, shortened: (§3)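 Immunoblot of cell lysates after 0.05 µg/ml adriamycin alone, with 2 µM GSK343, or DMSO. α-Tubulin and total H3 used as loading controls.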

[21] = tested on: MDA-MB-436; test: Effect on human MDA-MB-436 cells assessed as apoptotic phenotype by measuring increase in PUMA expression level at 2 uM in presence of adriamycin by immunoblot analysis; type: functional, cell-based; procedure, shortened: as §3
[22] = tested on: MDA-MB-231; test: Effect on human MDA-MB-231 cells assessed as apoptotic phenotype by measuring increase in BAX expression level at 2 uM in presence of adriamycin by immunoblot analysis; type: functional, cell-based; procedure, shortened: as §3
[23] = tested on: MDA-MB-231; test: Effect on human MDA-MB-231 cells assessed as apoptotic phenotype by measuring increase in BIM expression level at 2 uM in presence of adriamycin by immunoblot analysis; type: functional, cell-based; procedure, shortened: as §3
[24] = tested on: MDA-MB-436; test: Induction of apoptosis in human MDA-MB-436 cells assessed as increase in accumulation of cells at G1 phase in presence of adriamycin by BrdU/PI-based cell cycle analysis; type: functional
Procedure, shortened: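 Cell cycle by BrdU/PI staining and flow cytometry, giving G1, S and G2 fractions. Cells received 0.005 µg/ml adriamycin with or without 2 µM GSK343, or DMSO. Mean ± SD.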

[25] = tested on: MDA-MB-231; test: Induction of apoptosis in human MDA-MB-231 cells xenografted in Crl:NU-Foxn1-nu/nu mouse assessed as apoptotic cells in tumor administered at 5 mg/kg, ip in presence of adriamycin treated for 21 days by TUNEL staining analysis; type: functional, organism-based; settings: time 21.0 day
Procedure, shortened: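 TUNEL staining of xenograft tumor sections. Dosing started when tumors reached about 50 mm3: twice-weekly intraperitoneal GSK343 5 mg/kg, adriamycin 1 mg/kg, the combination, or DMSO solvent control, for 21 days.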

[26] = tested on: MDA-MB-231; test: Effect on human MDA-MB-231 cells assessed as increase in TET1 protein level by qRT-PCR analysis

CCCc1cc(C)[nH]c(=O)c1CNC(=O)c1cc(-c2ccnc(N3CCN(C)CC3)c2)cc2c1cnn2C(C)C
Activity [1]: Active
Activity [2]: 16.1%
Activity [3]: 56.8%
Activity [4]: Active
Activity [5]: Active
Activity [6]: Active
Activity [7]: Active
Activity [8]: Active
Activity [9]: Active
Activity [10]: Active
Activity [11]: 12.3%
Activity [12]: inactive
Activity [13]: inactive
Activity [14]: inactive
Activity [15]: inactive
Activity [16]: inactive
Activity [17]: Active
Activity [18]: Active
Activity [19]: inactive
Activity [20]: Active
Activity [21]: Active
Activity [22]: Active
Activity [23]: Active
Activity [24]: Active
Activity [25]: Active
Activity [26]: Active

Source: ChEMBL document CHEMBL5715960, “Epigenetic Co-Deregulation of EZH2/TET1 is a Senescence-Countering, Actionable Vulnerability in Triple-Negative Breast Cancer” (Theranostics, 2019)
